Article PMC8594913 (Nature cancer, 2021)
Blank lines part the entries; values can stand above or below the molecule they belong to.

Legend:
[1] = tested on: bacterial M.SssI CpG DNMT; details: cited from earlier work
SKM-1 xenograft = test: Subcutaneous SKM-1 xenograft; format: in vivo, mouse
MV4–11 xenograft = test: Subcutaneous MV4–11 xenograft; format: in vivo, mouse
MV4–11 cells [2] = test: Global DNA methylation; format: cell-based, human; details: MV4–11, day 4
How it was run: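 MV4–11 cells plated in 10-cm dishes 24 h before treatment with 0.1% DMSO or compound (8-point, threefold serial dilution). Global 5-methylcytosine was measured, and treated values were normalized to vehicle control.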

[3] = Peripheral blood cell counts, SKM-1 study; format: in vivo, mouse
How it was run: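 SKM-1 xenograft mice. Compound given s.c. twice daily in 10% captisol (pH 4.5–5); reference agent i.p. three times weekly; both at 10 ml kg⁻¹. Blood counts taken at end of dosing (day 28) and after 27 d recovery (day 55), n = 5 per group. One-way ANOVA with Dunnett's test, adjusted P; log₁₀-transformed where variances were unequal.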

MV4–11 cells [4] = test: Cell growth–death assay, MV4–11; format: cell-based, human
[5] = tested on: 51 hematologic cancer cell lines; test: 6-d proliferation, panel of 51 hematologic cancer cell lines; format: cell-based, human
How it was run: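 6-d proliferation run by Horizon Discovery on its 2D OncoSignature panel. Compound given as a 10-point, threefold serial dilution, in triplicate. Growth-death index (GDI) runs from −100 (complete cell death) to 100 (no inhibition). Growth IC50 (gIC50) and GDI are reported per line.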

[6] = tested on: AML cells (MV4–11, GDM-1, SKM-1); test: Western blotting; format: cell-based, human
How it was run: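 Cells plated in 15-cm dishes 24 h before treatment with 0.1% DMSO or compound (6-point, fivefold serial dilution); GDM-1 cells were treated 2 d at 3.2–10,000 nM. Blots probed with IRDye secondary antibodies and imaged on a LI-COR Odyssey. Total H2AX (and vinculin for GDM-1) served as loading controls.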

[7] = tested on: MV4–11 human systemic AML model; test: Disseminated MV4–11 AML model, survival; format: in vivo, mouse; details: 30 d of dosing
DNMT1 [8] = target: T1, DNMT1 (Homo sapiens, UniProt P26358); test: Radioactive SPA, DNMT1, 40-mer hemi-methylated DNA; format: biochemical; details: read-out: DNMT1 IC50
T1 sequence (P26358 whole entry): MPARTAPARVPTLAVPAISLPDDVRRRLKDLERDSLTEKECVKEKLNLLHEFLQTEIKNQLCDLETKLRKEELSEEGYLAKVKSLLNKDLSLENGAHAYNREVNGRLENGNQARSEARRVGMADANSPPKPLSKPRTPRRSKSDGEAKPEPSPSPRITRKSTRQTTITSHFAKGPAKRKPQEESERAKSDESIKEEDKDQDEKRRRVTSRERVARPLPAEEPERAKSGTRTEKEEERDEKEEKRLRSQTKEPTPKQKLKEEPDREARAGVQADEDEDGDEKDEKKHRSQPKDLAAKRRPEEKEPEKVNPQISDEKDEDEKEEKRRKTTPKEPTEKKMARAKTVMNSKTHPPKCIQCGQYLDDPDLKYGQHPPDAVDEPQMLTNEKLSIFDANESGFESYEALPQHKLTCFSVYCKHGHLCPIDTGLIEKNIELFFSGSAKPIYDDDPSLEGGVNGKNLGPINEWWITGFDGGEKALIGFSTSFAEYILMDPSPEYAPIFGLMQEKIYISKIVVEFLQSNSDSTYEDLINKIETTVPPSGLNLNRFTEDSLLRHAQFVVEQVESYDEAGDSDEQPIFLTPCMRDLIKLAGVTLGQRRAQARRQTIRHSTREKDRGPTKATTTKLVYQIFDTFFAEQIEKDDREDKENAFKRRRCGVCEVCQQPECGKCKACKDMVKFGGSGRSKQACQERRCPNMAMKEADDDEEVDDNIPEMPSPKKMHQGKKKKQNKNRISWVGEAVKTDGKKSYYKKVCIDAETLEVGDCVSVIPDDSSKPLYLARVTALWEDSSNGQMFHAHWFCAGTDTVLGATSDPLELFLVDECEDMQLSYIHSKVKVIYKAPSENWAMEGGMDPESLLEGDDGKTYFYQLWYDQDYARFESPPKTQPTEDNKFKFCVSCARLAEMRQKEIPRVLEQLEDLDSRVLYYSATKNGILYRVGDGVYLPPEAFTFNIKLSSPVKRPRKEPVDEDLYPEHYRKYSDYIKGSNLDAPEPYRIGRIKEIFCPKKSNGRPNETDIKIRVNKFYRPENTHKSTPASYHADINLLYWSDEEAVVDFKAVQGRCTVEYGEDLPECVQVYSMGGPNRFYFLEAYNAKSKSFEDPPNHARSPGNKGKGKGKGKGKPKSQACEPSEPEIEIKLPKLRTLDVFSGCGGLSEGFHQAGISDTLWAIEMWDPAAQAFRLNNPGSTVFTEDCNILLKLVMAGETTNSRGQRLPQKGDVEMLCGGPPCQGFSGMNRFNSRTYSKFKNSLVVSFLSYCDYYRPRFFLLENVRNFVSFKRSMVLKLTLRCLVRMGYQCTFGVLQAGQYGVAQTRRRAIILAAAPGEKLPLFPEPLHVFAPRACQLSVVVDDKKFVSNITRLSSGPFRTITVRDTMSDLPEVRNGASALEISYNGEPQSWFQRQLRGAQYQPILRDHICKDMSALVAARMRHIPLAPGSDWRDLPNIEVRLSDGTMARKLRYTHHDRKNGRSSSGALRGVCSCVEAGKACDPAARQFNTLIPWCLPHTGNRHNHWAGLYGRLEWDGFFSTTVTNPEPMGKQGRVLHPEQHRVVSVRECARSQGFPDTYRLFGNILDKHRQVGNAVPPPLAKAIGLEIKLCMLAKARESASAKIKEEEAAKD

H1507Y mutant DNMT1 = test: Radioactive SPA, H1507Y DNMT1; format: biochemical, human
[9] = tested on: hemi-methylated hairpin oligonucleotide; test: DNA binding assay
How it was run: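 Differential scanning fluorimetry on hemi-methylated hairpin oligonucleotide (200 nM) with 100 μM compound or DMSO. Ramp 25–95 °C at 1 °C min⁻¹, fluorescence read after each step. n = 2 biologically independent experiments, two technical replicates each.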

Gla1 = Gla1 counter screen; format: biochemical; details: read-out: Gla1 IC50; n = 40
DNMT1 [10] = target: T1, DNMT1; test: Reversibility by rapid dilution; format: biochemical; details: 100-fold rapid dilution
How it was run: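 DNMT1 preincubated 20 min with compound, then the complex was diluted 100-fold by adding substrates. Activity recovery was followed over 70 min by quenching at time points after dilution. Data were fit to a fixed steady-state velocity equation.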

[11] = Compound stability in media without or with cells; format: physicochemical; details: 1,000 nM, media without or with MV4–11 cells, 37 °C
How it was run: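 MV4–11 cells, or media alone, plated 24 h before adding compound (100 or 1000 nM) and incubated at 37 °C. Remaining compound was quantified by LC-MS/MS.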

DNMT1 [12] = details: cited from earlier work
DNMT3A = details: cited from earlier work
Murine DNMT1 (731–1602) = Murine DNMT1 (731–1602) (Mus musculus, UniProt P13864); test: Investigation of covalent adduct; format: binding; details: 25 μM, 20 h, hemi-methylated DNA
Sequence of Murine DNMT1 (731–1602) (P13864 731-1602): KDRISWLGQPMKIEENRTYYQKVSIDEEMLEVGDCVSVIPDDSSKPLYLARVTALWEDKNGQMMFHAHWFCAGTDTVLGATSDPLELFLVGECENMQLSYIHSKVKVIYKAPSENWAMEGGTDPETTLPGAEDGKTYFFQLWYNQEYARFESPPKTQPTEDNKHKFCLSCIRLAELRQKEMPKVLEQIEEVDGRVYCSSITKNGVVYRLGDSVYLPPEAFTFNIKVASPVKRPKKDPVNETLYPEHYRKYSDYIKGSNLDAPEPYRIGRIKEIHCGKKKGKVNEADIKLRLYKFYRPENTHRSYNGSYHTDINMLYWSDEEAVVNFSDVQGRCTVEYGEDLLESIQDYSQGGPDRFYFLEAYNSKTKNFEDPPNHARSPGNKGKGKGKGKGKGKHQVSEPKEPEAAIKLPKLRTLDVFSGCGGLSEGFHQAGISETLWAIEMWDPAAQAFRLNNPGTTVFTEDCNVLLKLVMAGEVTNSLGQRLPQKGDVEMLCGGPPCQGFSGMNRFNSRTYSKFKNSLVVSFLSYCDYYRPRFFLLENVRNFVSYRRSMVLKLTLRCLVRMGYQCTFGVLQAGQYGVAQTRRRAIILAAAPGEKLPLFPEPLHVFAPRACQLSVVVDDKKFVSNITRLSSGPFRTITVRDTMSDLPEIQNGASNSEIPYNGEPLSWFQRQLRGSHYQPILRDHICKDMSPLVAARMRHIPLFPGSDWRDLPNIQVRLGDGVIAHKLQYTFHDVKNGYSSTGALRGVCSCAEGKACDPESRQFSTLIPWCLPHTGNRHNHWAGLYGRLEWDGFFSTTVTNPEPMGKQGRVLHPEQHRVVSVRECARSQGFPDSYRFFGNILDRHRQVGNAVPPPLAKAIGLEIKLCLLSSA
How it was run: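 Murine DNMT1 (731–1602, 5.6 μM) incubated 20 h with 14-mer hemi-methylated DNA duplex (25 μM), with or without compound (25 μM). Buffer: 20 mM Tris pH 7.5, 50 mM NaCl, 5 mM DTT, 20% glycerol, 2.5% DMSO. Aliquots diluted fivefold in 0.05% TFA/0.1% formic acid; 20 pmol protein analysed by intact-mass TOF LC–MS for adducts.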

kinases (n = 369) = test: Kinase selectivity panel; format: biochemical; details: read-out: IC50 values, kinase panel, panel tested at 10 μM
How it was run: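 Kinase panel run at Reaction Biology with HotSpot technology, compound at a single concentration of 10 μM. PIM1, PKD2/PRKD2 and DYRK2 were run in IC50 format (10-point, threefold serial dilution).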

Mouse pharmacokinetics = format: in vivo; details: mice
How it was run: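 Naive mice, 3 per group, each given a single dose: 2 mg kg⁻¹ i.v. (male CD-1), 2 mg kg⁻¹ s.c. (male C57/BL6) or 30 mg kg⁻¹ s.c. (female Nu/Nu). Composite blood samples were taken over 24 h and measured by HPLC–MS/MS. Parameters came from noncompartmental analysis of mean blood concentration–time profiles; AUC by linear trapezoidal rule.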

[13] = mouse, in vivo, sc
SKM-1 tumors = test: Pharmacodynamics in SKM-1 tumors; format: in vivo, mouse; details: SKM-1, 45 mg kg^−1, 8 d of dosing
How it was run: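 SKM-1 subcutaneous xenografts in NOD-scid mice, 3 per group (24 total). Compound given s.c. twice daily in 10% captisol (pH 4.5–5) at 10 ml kg⁻¹. Tumors and blood collected 6 h after the last dose on day 8.5. Tumors assayed for global 5-methylcytosine; blood drug levels by HPLC–MS/MS after acetonitrile precipitation.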

[14] = target: other methyltransferases (n = 34); test: Methyltransferase selectivity panel; format: biochemical; details: read-out: IC50 values, methyltransferase panel
How it was run: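 Methyltransferase panel run at Reaction Biology with HotSpot technology in IC50 format (10-point, threefold serial dilution).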

DNMT1 in HepG2 cells = DNMT1 in HepG2 cells (Homo sapiens, UniProt P26358); test: Cellular thermal shift assay; format: cell-based; details: HepG2, 90 min
Sequence of DNMT1 in HepG2 cells (P26358 whole entry): as the sequence (P26358 whole entry) above

DNMT1 (729-1600) = DNMT1 (729-1600) (human, UniProt P26358 729-1600); test: X-ray crystallography
Sequence of DNMT1 (729-1600) (P26358 729-1600): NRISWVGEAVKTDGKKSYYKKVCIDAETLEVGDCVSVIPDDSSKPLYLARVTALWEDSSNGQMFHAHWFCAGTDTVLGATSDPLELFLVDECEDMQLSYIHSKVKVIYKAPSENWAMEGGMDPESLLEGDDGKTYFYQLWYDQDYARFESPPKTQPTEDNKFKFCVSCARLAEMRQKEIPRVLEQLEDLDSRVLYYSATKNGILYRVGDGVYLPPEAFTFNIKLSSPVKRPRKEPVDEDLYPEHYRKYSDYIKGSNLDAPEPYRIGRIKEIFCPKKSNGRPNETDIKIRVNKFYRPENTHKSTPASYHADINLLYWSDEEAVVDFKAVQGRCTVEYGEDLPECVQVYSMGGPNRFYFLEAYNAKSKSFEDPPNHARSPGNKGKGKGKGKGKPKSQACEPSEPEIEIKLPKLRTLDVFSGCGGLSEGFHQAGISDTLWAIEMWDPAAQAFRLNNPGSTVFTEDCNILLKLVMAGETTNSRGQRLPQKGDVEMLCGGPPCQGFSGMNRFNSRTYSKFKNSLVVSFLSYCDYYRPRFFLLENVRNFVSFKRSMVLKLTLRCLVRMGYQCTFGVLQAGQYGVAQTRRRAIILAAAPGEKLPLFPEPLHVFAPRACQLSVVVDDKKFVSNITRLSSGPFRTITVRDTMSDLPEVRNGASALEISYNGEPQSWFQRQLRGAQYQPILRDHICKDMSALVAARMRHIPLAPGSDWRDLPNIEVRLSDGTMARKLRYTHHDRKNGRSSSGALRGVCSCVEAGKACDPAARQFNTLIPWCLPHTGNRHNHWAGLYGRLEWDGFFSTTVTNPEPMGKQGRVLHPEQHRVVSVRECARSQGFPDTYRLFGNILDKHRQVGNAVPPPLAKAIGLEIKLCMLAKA

Molecule: O=C(O)C(Cc1c[nH]c2ccccc12)N1C(=O)c2ccccc2C1=O (stereo not drawn) [RG-108]
- IC50 [1]: 12 nM

Molecule: Nc1ncn([C@H]2C[C@H](O)[C@@H](CO)O2)c(=O)n1 [DAC, decitabine, reference compound]
- tumor growth inhibition relative to vehicle (SKM-1 xenograft; SKM-1, intraperitoneal three times weekly, not statistically significant): 18%
- tumor growth inhibition relative to vehicle (MV4–11 xenograft; MV4–11, intraperitoneal three times weekly, not statistically significant): 57%
- concentration above which DNA hypomethylation and gene activation diminish (MV4–11 cells [2]): above 350 nM
- neutrophils, red blood cells, platelets ([3]; day 28, DAC intraperitoneal three times weekly): statistically significant decreases
- onset of cell death (negative GDI) (MV4–11 cells [4]; MV4–11): 2 days
- cell lines with negative growth–death index (GDI) ([5]; day 6): 80%
- lowest dose with accumulation of γH2AX (DNA damage) [6]: 16 nM
- survival benefit over vehicle [7]: 13 days

- IC50 (DNMT1 [8]): 110 ± 20 nM
Molecule: CCc1c(C#N)c(SCc2ccc(N(C)S(C)(=O)=O)cc2)nc(N(C)CCNC)c1C#N [GSK3830052]

Molecule: Nc1ncnc2c1ncn2[C@@H]1O[C@H](CSCC[C@H](N)C(=O)O)[C@@H](O)[C@H]1O [SAH, S-adenosyl-L-homocysteine, reference compound]
- reduction in inhibition of H1507Y mutant versus wild-type DNMT1 (H1507Y mutant DNMT1): not observed

- nonspecific DNA binding ([9]; 100 μM compound): did not bind DNA nonspecifically
- Tm of hemi-methylated hairpin oligonucleotide ([9]; with DMSO or 100 μM compound): 77.5 °C
- reversibility of DNMT1 inhibition (DNMT1 [10]): rapidly reversible inhibition
- chemical stability [11]: chemically stable
Molecule: CCc1c(C#N)c(SC(C(N)=O)c2ccccc2)nc(N(C)C)c1C#N (stereo not drawn) [GSK3484862]
- IC50 (Gla1): > 50000 nM

Molecule: Cc1cc(Nc2ccc(NC(=O)c3ccc(Nc4ccnc5ccccc45)cc3)cc2)nc(N)n1 [SGI-1027]
- activity against DNMT1 (DNMT1 [12]): low μM activity
- cell growth (MV4–11 cells [4]; MV4–11, day 6): inhibited cell growth
- activity against DNMT3A (DNMT3A): low μM activity

Molecule: CCc1c(C#N)c(SC(C(N)=O)c2ccccc2)nc(N2CCC(N)CC2)c1C#N (stereo not drawn) [GSK3685032]
- covalent binding to DNMT1 (Murine DNMT1 (731–1602)): noncovalent
- IC50 (kinases (n = 369)): > 10000 nM
- blood half-life (Mouse pharmacokinetics): > 1.8 h
- clearance (Mouse pharmacokinetics): low clearance
- volume of distribution (Mouse pharmacokinetics): moderate volume of distribution
- dose giving clear tumor regression (SKM-1 xenograft; SKM-1, subcutaneous twice daily): ≥ 30 mg/kg
- animals maintaining tumor volumes ≤200 mm^3 while off drug (SKM-1 xenograft; SKM-1, ≥30 mg kg^−1, 4-week observation after dosing): ≥ 60%
- well tolerated dose [13]: at least 45 mg kg^−1
- maximal loss of DNA methylation in tumors (SKM-1 tumors): 46%
- IC50 [14]: > 10000 nM
- dose giving clear tumor regression (MV4–11 xenograft; MV4–11, subcutaneous twice daily): ≥ 30 mg/kg
- animals maintaining tumor volumes ≤200 mm^3 while off drug (MV4–11 xenograft; MV4–11, ≥30 mg kg^−1, 4-week observation after dosing): ≥ 60%
- additional loss of global DNA methylation versus DAC (MV4–11 cells [2]): 13%
- maximal response, loss of global DNA methylation (MV4–11 cells [2]): 83%
- neutrophils, red blood cells, platelets ([3]; day 28, 1 or 5 mg kg^−1): no statistically significant changes
- onset of growth inhibition (MV4–11 cells [4]; AML lines, 6 d time course): ≥ 3 days
- IC50 ([5]; read-out: median growth IC50 (gIC50), day 6, median of panel): 640 nM
- effects on DNMT3A, DNMT3B or γH2AX [6]: no immediate effects
- cellular target engagement (DNMT1 thermal stabilization) (DNMT1 in HepG2 cells): stabilization of DNMT1
- reduction in inhibition of H1507Y mutant versus wild-type DNMT1 (H1507Y mutant DNMT1): > 350 fold
- mice surviving nearly 7 weeks after dosing ended [7]: 50%
- survival benefit over vehicle [7]: > 43 days

B1: 12-bp hemi-methylated DNA with zebularine (dsDNA)
DNA 1: GAGGCCGCCTGC
DNA 2: GCAGGCGGCCTC
modifications: strand 1 C6 = 5-methylcytosine (M); strand 2 C6 = zebularine (Z, in place of target cytidine)
- binding result (DNMT1 (729-1600)): binds
